# HSF1 activator: increases HSF-1 driven luciferase reporter signal | NIH3T3-HGL HSF-1 luciferase reporter, MG132, 8 h; 100% = twice DMSO control signal | activation, % at 9 µM | 300,000 tested, 1.7% active;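 active means mean replicate activation of at least 50% with a set share of replicates each reaching 50%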;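 further: 0% = median of the neutral control wells and 100% = twice that signal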
# HCV NS3 hel inh: blocks Hepatitis C virus NS3 helicase unwinding | NS3 helicase DNA unwinding, Cy5 molecular beacon fluorescence | inhibition, % at 10.9 µM | 290,000 tested, 0.56% active;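 active means inhibition above the mean of all tested compounds plus 3 SD, set per campaign, cut at about 35% in these data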;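 further: 0% = DMSO wells and 100% = thioflavine S control wells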
#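 Test system: hepatitis C virus NS3 helicase domain fragment enzyme. Also added: annealed dual-labelled DNA beacon duplex, ATP-started. Timing: 60 min unwinding reaction at 25 °C after ATP addition. Technique: Cy5 fluorescence. Measure: % inhibition of unwinding.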
# HSF1 inh: HSF1 inhibition; activity change, negative = inhibition, % at 7.5 µM (by protocol); AID 2098; 300,000 tested, 0.77% active; NIH3T3-HGL HSE-luciferase, MG132-induced, luminescence 8 h; hits give low values;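 active means more than half of replicate wells show activity change below -50%, luminescence cut by over half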;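 further: luciferase reports HSF-1 transcriptional activity via heat shock element; 0% = median of DMSO wells and -100% = zero luminescence signal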
# FID counter: fluorescent intercalator displacement, NS3 helicase counter-screen | inhibition, % at 7.9 µM | DNA fluorescent intercalator displacement, fluorescence | 290,000 tested, 0.17% active; in the data active means inhibition above about 37%;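 further: 0% = vehicle and 100% = reference compound; higher means more ethidium bromide displaced from hairpin DNA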
# HCV core dimer: blocks dimerization of HCV core protein; TR-FRET GST/Flag-core106 dimerization, 1536-well; inhibition, % at 5 µM; 300,000 tested, 0.33% active;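 active means inhibition above the mean of all tested compounds plus 3 SD, set per screening campaign, cut at about 45% in these data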
#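 Assay system – GST-tagged and Flag-tagged HCV core protein residues 1-106 · Quantity – core106 proteins, GST 13.5 nM and Flag 17 nM · Benchmarks – unlabelled core106 and no-GST-core106 wells · Read-out basis – percent inhibition of core106 dimerization signal · Detection – time-resolved FRET, ex 340 nm, em 617 and 671 nm · Schedule – 4 h at 22.5 °C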
# HSP90 refold inh: blocks HSP90-mediated luciferase refolding in reticulocyte lysate. AID 1789. 290,000 tested, 0.91% active. Rabbit reticulocyte lysate, luciferase refolding luminescence, 3 h. inhibition, % at 5.6 µM;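 active means inhibition above the screen-wide mean plus 3 SD, computed separately per campaign, cut at about 16% in these data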;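 further: 0% = DMSO wells and 100% = 60 µM geldanamycin wells; inhibitors lower the luminescence because luciferase stays unfolded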
# * hit, by the source's call; ? = inconclusive; . = not tested or not shown. This is a sample that favours compounds with a hit; in the whole collection about 3.9% have one here.
SMILES,HSF1 activator,HCV NS3 hel inh,HSF1 inh,FID counter,HCV core dimer,HSP90 refold inh
COc1ccc(N(CC(=O)N/N=C/c2cc3ccc(OC)cc3nc2Cl)S(=O)(=O)c2ccccc2)cc1,59*,3,29,-10,3,2
O=C(NC(=S)N1CCN(c2ccc(F)cc2)CC1)c1cccs1,103*,7,38,4,4,-1
O=[N+]([O-])c1ccc(P(=O)(Cc2ccccc2)c2ccccc2O)cc1 (centres undefined),-4,-5,-1,-14,1,10
O=C(Nc1ccccc1)c1ccc(S(=O)(=O)NCC2CCCO2)cc1 (centres undefined),18,1,7,-6,4,2
CCc1ccc(NC(=O)c2ccccc2NC(=O)C2CCCO2)cc1 (centres undefined),11,7,17,-9,4,-4
O=C(/C=C/c1ccc(N2CCCCC2)c([N+](=O)[O-])c1)c1ccc(O)cc1,75*,-13,86,5,6,-5
COc1cccc(CN(C)C(=O)c2ccc(COc3ccc(Cl)cc3)cc2)c1OC,55*,7,31,-46,-5,1
Cc1nc2ccccn2c1C(=O)/C=C/c1ccc(F)cc1,200*,2,175,-4,7,-2
CCn1c(SCC(=O)NCCc2ccccc2)nnc1-c1ccco1,-19,-2,-3,-10,-1,0
COC/C=C/C1=CC2=CC(=O)C(C)(OC(=O)c3cnc4ccccc4n3)C(=O)C2=CN1c1ccccc1 (centres undefined),7,.,8,.,28,.
Cc1ccc(C(=O)n2cnnc2N)cc1,66*,5,15,0,3,1
COC(=O)CNC(=O)COC(=O)/C=C/c1ccc(F)cc1,7,-4,-1,-4,1,-2
CCOc1cccc2cc(-c3csc(NC(=O)CCC(=O)NCCCN4CCC(C)CC4)n3)c(=O)oc12,?,8,23,-2,-4,-3
COc1ccc(CCNC(=O)[C@@H](NC(=O)N2CCn3c2nc2ccccc23)C(C)C)cc1OC,26,-1,8,-56,-8,1
Cc1ccc2sc(N(CCCN(C)C)C(=O)c3ccc(S(=O)(=O)N(C)Cc4ccccc4)cc3)nc2c1C,31,.,22,.,-5,.
Cc1nnc(SCC2=C(C(=O)O)N3C(=O)C(NC(=O)c4cccc(F)c4F)C3SC2)s1 (centres undefined),63*,26,24,-29,1,3
N/C(=N\c1nc2c(c(=O)[nH]1)CCC2)Nc1ccccc1C(F)(F)F,56*,2,18,-3,-1,1
CN1CCN(C(=O)CCS(=O)(=O)c2cc3c(cc2Cl)NC(=O)CO3)CC1,-7,3,-7,-7,4,0
CCN(CC(=O)NCc1cccs1)C(=O)/C=C/c1cccc(Br)c1,8,.,5,.,-1,.
Cn1cccc1CC(=O)NNC(=O)Nc1ccc(Cl)cc1,-2,10,-6,-16,13,-3
CN(C)c1ccc(/C=N/N=C2/SC(CC(=O)O)C(=O)N2c2ccc(O)cc2)cc1 (centres undefined),-4,0,3,-35,-11,1
C(=C/c1ccnc2nc(SC/C=C/c3ccccc3)nn12)/c1ccccc1,101*,-4,61,2,4,4
CC(=O)Nc1ccc(S(=O)(=O)Nc2nc3ccccc3s2)cc1,7,-1,-3,0,-3,4
CCc1cc2c(=O)n(CCC(C)C)c(=S)[nH]c2s1,24,1,10,-4,3,-2
O=C(Nc1ccc(N2CCCC2)c(Cl)c1)c1cccs1,82*,-11,57,2,-4,-1
SMILES,HSF1 activator,HCV NS3 hel inh,HSF1 inh,FID counter,HCV core dimer,HSP90 refold inh
O=C(CCS(=O)(=O)c1ccc(Br)cc1)NCc1ccco1,8,6,-5,-5,-51,-4
O=C(Nc1ccc(-c2nc3ncccc3o2)cc1)c1ccc([N+](=O)[O-])o1,151*,11,104,-10,7,2
CCCNC(=O)COC(=O)c1ccccc1OCC(=O)Nc1ccc(Br)cc1,-2,-2,5,-5,14,-3
NC(=O)N/N=C/c1cccc(OCc2ccc(F)cc2)c1,-78,22,-74*,-7,-5,-2
O=C(Nc1cccc(O)c1)c1ccc(S(=O)(=O)N2CCCCCC2)cc1,75*,-8,36,-7,.,-2
COc1ccc(C2CCN(CC(=O)N(C)C)CC2O)cc1 (centres undefined),-7,-12,0,-4,-13,-2
CCOC(=O)c1c(C)n(-c2ccc(C)cc2)c2c(CC(C)=O)c(Br)c(OC)c(O)c12,65*,-1,36,2,6,6
COc1ccc(OC(C)C(=O)NC2CCCCCCC2)cc1 (centres undefined),0,-4,-2,-35,0,-1
O=C(NCCN1CCOCC1)c1ccc2c(c1)N(Cc1ccccc1F)C(=O)c1ccccc1S2,6,-31,6,2,4,2
Cc1nnc(N/N=C/c2ccco2)n1N,56*,0,42,0,-5,-1
Nc1nc(-c2ccccc2)nc2sc3c(c12)CCCC3,85*,-1,39,3,-3,-3
N#C/C(=C\c1ccccn1)c1nc2ccccc2s1,83*,5,77,-3,-1,0
O=[N+]([O-])c1ccc(-n2nnnc2-c2ccccc2)c([N+](=O)[O-])c1,231*,7,244,-2,-8,-1
COC(=O)c1cc(S(=O)(=O)NCC2CCN(CCc3cccs3)CC2)cn1C,-20,-4,0,8,9,-1
COCCn1nnnc1C(c1cccc(C#N)c1)N1CCCCCC1 (centres undefined),-7,0,-2,-11,1,-1
C=C(C)C1CC=C(C)/C(=N/NC(=O)c2cccs2)C1 (centres undefined),80*,6,37,-7,9,-7
CCCNCc1cc(OC)c(OCC(=O)Nc2ccccc2)cc1Br,14,-11,6,12,-4,2
CC1(C)CC(=O)C(C=Nc2cccnc2)=C(O)C1,133*,13,79,-2,-4,0
O=C(CNS(=O)(=O)c1ccccc1F)Nc1ccc(N2CCOCC2)cc1,-91,2,-88*,-4,-7,3
CN(/C(=N\S(=O)(=O)c1ccccc1)c1ccccc1)c1ccc(O)cc1,59*,4,12,-21,12,2
CCOC(=O)C(=O)NC(C)CCc1ccccc1 (centres undefined),-1,-5,-8,2,-2,-3
COc1ccc(/C=C/C(=O)OC2CCCN(C)C2)cc1 (centres undefined),?,-6,13,10,-3,10
Cc1sc(NC(=O)CS(=O)(=O)c2ccccc2)c(C#N)c1C,9,.,13,.,0,.
C#CCN1C(=O)S/C(=C/c2cc(C)n(CC)c2C)C1=O,58*,4,7,4,-7,0

# Screens: PubChem, several laboratories
